Source: ChEMBL document CHEMBL1158621, “Tricyclic sulfones as orally active gamma-secretase inhibitors: synthesis and structure-activity relationship studies” (Bioorg Med Chem Lett, 2010)
The source made the active and inactive calls. No cut-off for these calls is given here.

Tests used:
[1] = Inhibition of gamma-secretase-mediated cleavage of human APP Swedish and London mutation expressed in HEK293 cell membrane; format: cell-based
[2] = Inhibition of gamma-secretase-mediated cleavage of human APP Swedish and London mutation expressed in HEK293 cells assessed as reduction in amyloid beta42 production after 4 hrs by ECL technology; format: cell-based
[3] = Inhibition of gamma-secretase-mediated cleavage of human APP Swedish and London mutation expressed in HEK293 cells assessed as reduction in amyloid beta40 production after 4 hrs by ECL technology; format: cell-based
Outline: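 HEK293 cells expressing human APP with Swedish and London mutations were given fresh medium and incubated with inhibitor for 4 h. Ab40 was measured in 10 microliters of conditioned medium by ECL. Values are means of n = 2.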

[4] = system: Mus musculus; test: Reduction of amyloid beta40 level in non-transgenic mouse plasma at 10 mg/kg, po after 3 hrs; format: functional
[5] = system: Mus musculus; test: Reduction of amyloid beta40 level in non-transgenic mouse brain at 10 mg/kg, po after 3 hrs; format: functional
[6] = Permeability across human Caco-2 cells; format: ADME, cell-based; settings: read-out: permeability
[7] = Binding affinity to p-glycoprotein
[8] = target: Cytochrome P450 3A4 (Homo sapiens, UniProt P08684); test: Inhibition of CYP3A4 preincubated for 30 mins; format: ADME
Outline: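 CYP3A4 inhibition was determined after the compound was pre-incubated for 30 min.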

[9] = AUC in rat at 10 mg/kg, po after 6 hrs; format: ADME, organism-based; design: time < 6 hr, dose 10 mg/kg, route oral; settings: plasma
Outline: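 Rats were dosed orally at 10 mpk in 20% HPBCD. AUC was measured over 6 h by the cassette-accelerated rapid rat screen (CARRS).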

[10] = Drug level in rat brain at 10 mg/kg, po after 6 hrs; format: ADME, organism-based; design: dose 10 mg/kg, route oral; settings: read-out: Drug uptake
[11] = Ratio of drug level in brain to plasma in rat at 10 mg/kg, po; format: ADME, organism-based; design: dose 10 mg/kg, route oral
[12] = target: Voltage-gated inwardly rectifying potassium channel KCNH2 (Homo sapiens, UniProt Q12809); test: Inhibition of human ERG at 30 uM
[13] = species: Homo sapiens; test: Protein binding in human plasma; settings: read-out: PPB (converted)

Sequence of Voltage-gated inwardly rectifying potassium channel KCNH2 (Q12809 whole entry): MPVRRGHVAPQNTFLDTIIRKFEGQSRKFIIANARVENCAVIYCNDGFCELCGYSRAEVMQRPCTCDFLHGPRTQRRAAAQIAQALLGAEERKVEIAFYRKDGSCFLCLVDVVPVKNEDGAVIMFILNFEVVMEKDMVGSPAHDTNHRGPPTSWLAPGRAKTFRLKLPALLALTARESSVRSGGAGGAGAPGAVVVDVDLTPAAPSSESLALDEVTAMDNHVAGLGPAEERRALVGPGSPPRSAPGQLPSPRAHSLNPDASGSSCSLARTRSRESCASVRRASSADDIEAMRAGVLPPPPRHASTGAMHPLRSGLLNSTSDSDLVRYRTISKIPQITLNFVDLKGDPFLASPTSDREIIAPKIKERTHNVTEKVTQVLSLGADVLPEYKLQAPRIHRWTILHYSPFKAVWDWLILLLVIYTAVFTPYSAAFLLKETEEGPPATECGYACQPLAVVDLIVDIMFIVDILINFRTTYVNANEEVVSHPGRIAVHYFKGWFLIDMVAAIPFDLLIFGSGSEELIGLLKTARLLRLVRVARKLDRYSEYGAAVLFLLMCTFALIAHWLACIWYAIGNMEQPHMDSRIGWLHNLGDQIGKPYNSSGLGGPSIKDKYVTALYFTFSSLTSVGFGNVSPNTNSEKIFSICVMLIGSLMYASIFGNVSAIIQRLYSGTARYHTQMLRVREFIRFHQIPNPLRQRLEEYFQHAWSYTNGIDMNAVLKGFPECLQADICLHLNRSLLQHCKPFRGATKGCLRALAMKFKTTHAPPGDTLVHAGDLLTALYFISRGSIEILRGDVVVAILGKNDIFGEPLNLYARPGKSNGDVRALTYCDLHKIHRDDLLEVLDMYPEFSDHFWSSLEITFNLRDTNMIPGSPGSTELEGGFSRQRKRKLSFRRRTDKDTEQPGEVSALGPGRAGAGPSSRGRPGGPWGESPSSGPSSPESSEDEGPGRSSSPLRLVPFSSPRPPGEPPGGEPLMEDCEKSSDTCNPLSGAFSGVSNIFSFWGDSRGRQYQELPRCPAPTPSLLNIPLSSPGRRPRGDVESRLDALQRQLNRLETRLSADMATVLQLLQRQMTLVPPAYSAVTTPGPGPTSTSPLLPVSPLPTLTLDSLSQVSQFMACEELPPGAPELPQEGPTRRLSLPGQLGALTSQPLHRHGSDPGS
Sequence of Cytochrome P450 3A4 (P08684 whole entry): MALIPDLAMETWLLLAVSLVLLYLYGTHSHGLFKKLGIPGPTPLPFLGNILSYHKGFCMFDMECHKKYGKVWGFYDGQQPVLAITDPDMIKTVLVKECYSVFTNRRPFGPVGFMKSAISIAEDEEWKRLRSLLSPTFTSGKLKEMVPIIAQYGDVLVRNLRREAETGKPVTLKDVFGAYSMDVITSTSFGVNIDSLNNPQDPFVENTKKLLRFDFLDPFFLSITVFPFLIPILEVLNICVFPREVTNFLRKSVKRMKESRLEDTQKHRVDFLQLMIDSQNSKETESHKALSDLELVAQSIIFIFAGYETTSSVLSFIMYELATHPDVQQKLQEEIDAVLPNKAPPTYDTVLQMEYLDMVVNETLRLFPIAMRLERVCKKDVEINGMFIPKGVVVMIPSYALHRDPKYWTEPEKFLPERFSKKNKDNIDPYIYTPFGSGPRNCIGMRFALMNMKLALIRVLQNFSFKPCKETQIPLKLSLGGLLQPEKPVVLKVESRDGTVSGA

SMILES	IC50 [1]	IC50 [2]	IC50 [3]	further results
O=S(=O)(N(C[C@@H]1CCC[C@@]2(S(=O)(=O)c3ccc(C(F)(F)F)cc3)c3c(F)ccc(F)c3OC[C@@H]12)C1CC1)C(F)(F)F	35.3 nM	14.2 nM	15.3 nM	
O=S(=O)(NC[C@@H]1CCC[C@@]2(S(=O)(=O)c3ccc(Cl)cc3)c3c(F)ccc(F)c3OC[C@@H]12)N1CCCCC1	6 nM	11 nM	19 nM	
CCCCS(=O)(=O)NC[C@@H]1CCC[C@@]2(S(=O)(=O)c3ccc(Cl)cc3)c3c(F)ccc(F)c3OC[C@@H]12	13 nM	13 nM	29 nM	
CN1CCN(C[C@@H]2CCC[C@@]3(S(=O)(=O)c4ccc(C(F)(F)F)cc4)c4c(F)ccc(F)c4OC[C@@H]23)S1(=O)=O	68 nM	13 nM	23 nM	
O=S(=O)(CC(F)(F)F)NC[C@@H]1CCC[C@@]2(S(=O)(=O)c3ccc(C(F)(F)F)cc3)c3c(F)ccc(F)c3OC[C@@H]12	25 nM	8 nM	22.7 nM	
O=S(=O)(NC[C@@H]1CCC[C@@]2(S(=O)(=O)c3ccc(Cl)cc3)c3c(F)ccc(F)c3OC[C@@H]12)C1CC1	3.1 nM	4 nM	4 nM	
CCN(C[C@@H]1CCC[C@@]2(S(=O)(=O)c3ccc(Cl)cc3)c3c(F)ccc(F)c3OC[C@@H]12)S(=O)(=O)C1CC1	20.5 nM	9 nM	25 nM	
NS(=O)(=O)NC[C@@H]1CCC[C@@]2(S(=O)(=O)c3ccc(C(F)(F)F)cc3)c3c(F)ccc(F)c3OC[C@@H]12	18.7 nM	4 nM	6 nM	
O=S(=O)(NC[C@@H]1CCC[C@@]2(S(=O)(=O)c3ccc(C(F)(F)F)cc3)c3c(F)ccc(F)c3OC[C@@H]12)C1CC1	19.7 nM	6.3 nM	17.5 nM	
NS(=O)(=O)NC[C@@H]1CCC[C@@]2(S(=O)(=O)c3ccc(Cl)cc3)c3c(F)ccc(F)c3OC[C@@H]12	2 nM	1 nM	1 nM	
O=S(=O)(NC[C@@H]1CCC[C@@]2(S(=O)(=O)c3ccc(Cl)cc3)c3c(F)ccc(F)c3OC[C@@H]12)c1cccs1	16.7 nM	18 nM	45 nM	
CCCS(=O)(=O)NC[C@@H]1CCC[C@@]2(S(=O)(=O)c3ccc(Cl)cc3)c3c(F)ccc(F)c3OC[C@@H]12	5.5 nM	6 nM	12 nM	
O=S1(=O)NCCN1C[C@@H]1CCC[C@@]2(S(=O)(=O)c3ccc(C(F)(F)F)cc3)c3c(F)ccc(F)c3OC[C@@H]12	37.7 nM			
CS(=O)(=O)N(C[C@@H]1CCC[C@@]2(S(=O)(=O)c3ccc(Cl)cc3)c3c(F)ccc(F)c3OC[C@@H]12)C1CC1	3.3 nM	4 nM	6 nM	
CN(C)S(=O)(=O)NC[C@@H]1CCC[C@@]2(S(=O)(=O)c3ccc(C(F)(F)F)cc3)c3c(F)ccc(F)c3OC[C@@H]12	6.8 nM	5.4 nM	12.7 nM	
O=S(=O)(NC[C@@H]1CCC[C@@]2(S(=O)(=O)c3ccc(Cl)cc3)c3c(F)ccc(F)c3OC[C@@H]12)C(F)(F)F	12 nM	9 nM	18 nM	inhibition in vivo at 10 mg/kg [4]: 86%; inhibition in vivo at 10 mg/kg [5]: 48%
CCOC(=O)CCS(=O)(=O)NC[C@@H]1CCC[C@@]2(S(=O)(=O)c3ccc(Cl)cc3)c3c(F)ccc(F)c3OC[C@@H]12	2 nM	3 nM	4 nM	
CCN(C[C@@H]1CCC[C@@]2(S(=O)(=O)c3ccc(C(F)(F)F)cc3)c3c(F)ccc(F)c3OC[C@@H]12)S(=O)(=O)C1CC1	83 nM	21 nM	46.7 nM	
CCS(=O)(=O)N(C[C@@H]1CCC[C@@]2(S(=O)(=O)c3ccc(C(F)(F)F)cc3)c3c(F)ccc(F)c3OC[C@@H]12)C1CC1	28 nM	14.2 nM	29.5 nM	
CS(=O)(=O)N(C[C@@H]1CCC[C@@]2(S(=O)(=O)c3ccc(C(F)(F)F)cc3)c3c(F)ccc(F)c3OC[C@@H]12)C1CC1	5.8 nM	6 nM	9 nM	
CCS(=O)(=O)NC[C@@H]1CCC[C@@]2(S(=O)(=O)c3ccc(Cl)cc3)c3c(F)ccc(F)c3OC[C@@H]12	1.6 nM	2 nM	4 nM	

SMILES	IC50 [1]	IC50 [2]	IC50 [3]	further results
CS(=O)(=O)NC[C@@H]1CCC[C@@]2(S(=O)(=O)c3ccc(Cl)cc3)c3c(F)ccc(F)c3OC[C@@H]12	2.5 nM	2 nM	2 nM	
CS(=O)(=O)NC[C@@H]1CCC[C@@]2(S(=O)(=O)c3ccc(C(F)(F)F)cc3)c3c(F)ccc(F)c3OC[C@@H]12	13 nM	3.6 nM	12 nM	Papp [6]: 42.1 ×10⁻⁶ cm/s; Activity [7]: inactive; IC50 [8]: > 30000 nM; AUC at 6 h [9]: 2010 ng·h/mL; concentration at 6 h [10]: 80 ng/g; Kp [11]: 0.73; inhibition (INH) [12]: Not Active; fraction unbound [13]: 0.019
CCS(=O)(=O)NC[C@@H]1CCC[C@@]2(S(=O)(=O)c3ccc(C(F)(F)F)cc3)c3c(F)ccc(F)c3OC[C@@H]12	20 nM	1.6 nM	5.5 nM	
CCN(C[C@@H]1CCC[C@@]2(S(=O)(=O)c3ccc(C(F)(F)F)cc3)c3c(F)ccc(F)c3OC[C@@H]12)S(=O)(=O)C(F)(F)F	97 nM	21 nM	42 nM	
O=S1(=O)CCCN1C[C@@H]1CCC[C@@]2(S(=O)(=O)c3ccc(C(F)(F)F)cc3)c3c(F)ccc(F)c3OC[C@@H]12	90 nM	25 nM	72 nM	
O=S(=O)(CC(F)(F)F)NC[C@@H]1CCC[C@@]2(S(=O)(=O)c3ccc(Cl)cc3)c3c(F)ccc(F)c3OC[C@@H]12	7.8 nM	4 nM	16 nM	
O=S(=O)(NC[C@@H]1CCC[C@@]2(S(=O)(=O)c3ccc(Cl)cc3)c3c(F)ccc(F)c3OC[C@@H]12)N1CCCC1	3.3 nM	3 nM	5 nM	
O=S(=O)(NC[C@@H]1CCC[C@@]2(S(=O)(=O)c3ccc(C(F)(F)F)cc3)c3c(F)ccc(F)c3OC[C@@H]12)C(F)(F)F	41.7 nM	18.7 nM	40.6 nM	Papp [6]: 23 ×10⁻⁶ cm/s; Activity [7]: inactive; IC50 [8]: > 30000 nM; AUC at 6 h [9]: 702 ng·h/mL; concentration at 6 h [10]: 91 ng/g; Kp [11]: 1.01; inhibition in vivo at 10 mg/kg [4]: 101%; inhibition in vivo at 10 mg/kg [5]: 71%; inhibition (INH) [12]: Not Active; fraction unbound [13]: 0.001
CCN(C[C@@H]1CCC[C@@]2(S(=O)(=O)c3ccc(Cl)cc3)c3c(F)ccc(F)c3OC[C@@H]12)S(C)(=O)=O	5.5 nM	5 nM	12 nM	
O=S(=O)(N(C[C@@H]1CCC[C@@]2(S(=O)(=O)c3ccc(Cl)cc3)c3c(F)ccc(F)c3OC[C@@H]12)C1CC1)C(F)(F)F	15 nM	9 nM	21 nM	
CC(C)S(=O)(=O)NC[C@@H]1CCC[C@@]2(S(=O)(=O)c3ccc(Cl)cc3)c3c(F)ccc(F)c3OC[C@@H]12	5.2 nM	5 nM	12 nM	
O=S(=O)(NC[C@@H]1CCC[C@@]2(S(=O)(=O)c3ccc(Cl)cc3)c3c(F)ccc(F)c3OC[C@@H]12)c1c(F)cccc1F	13 nM	17 nM	32 nM	
CCN(C[C@@H]1CCC[C@@]2(S(=O)(=O)c3ccc(Cl)cc3)c3c(F)ccc(F)c3OC[C@@H]12)S(=O)(=O)CC	16 nM	7 nM	15 nM	
O=S(=O)(NC[C@@H]1CCC[C@@]2(S(=O)(=O)c3ccc(Cl)cc3)c3c(F)ccc(F)c3OC[C@@H]12)N1CCOCC1	3.4 nM	3 nM	6 nM	
O=S1(=O)CCCCN1C[C@@H]1CCC[C@@]2(S(=O)(=O)c3ccc(C(F)(F)F)cc3)c3c(F)ccc(F)c3OC[C@@H]12	122 nM			
O=S(=O)(NC[C@@H]1CCC[C@@]2(S(=O)(=O)c3ccc(Cl)cc3)c3c(F)ccc(F)c3OC[C@@H]12)c1ccccc1	61 nM	46 nM	128 nM	
CCN(CC)S(=O)(=O)NC[C@@H]1CCC[C@@]2(S(=O)(=O)c3ccc(Cl)cc3)c3c(F)ccc(F)c3OC[C@@H]12	9 nM	3 nM	6 nM	
CCN(C[C@@H]1CCC[C@@]2(S(=O)(=O)c3ccc(C(F)(F)F)cc3)c3c(F)ccc(F)c3OC[C@@H]12)S(C)(=O)=O	34 nM	7.4 nM	18.5 nM	
CN(C)S(=O)(=O)NC[C@@H]1CCC[C@@]2(S(=O)(=O)c3ccc(Cl)cc3)c3c(F)ccc(F)c3OC[C@@H]12	2.7 nM	1 nM	2 nM	
O=S(=O)(NC[C@@H]1CCC[C@@]2(S(=O)(=O)c3ccc(Cl)cc3)c3c(F)ccc(F)c3OC[C@@H]12)C1CCCCC1	55 nM	20 nM	60 nM	
